Laboratory results reported in ChEMBL document CHEMBL1132973, “Design, synthesis, and antimicrobial activity of 6-O-substituted ketolides active against resistant respiratory tract pathogens” (2000).
Converted amounts (≈) assume the structure as drawn.

Legend:
Format in all cases: functional
Staphylococcus aureus [1] = assay: (§1) In vivo antibacterial activity against Staphylococcus aureus strain 10649
Streptococcus pneumoniae [2] = assay: (§2) In vivo antibacterial activity against Streptococcus pneumoniae strain 5649
Method in brief: (§3)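 Rat lung infection. Rats inoculated intratracheally with 0.5 mL bacterial suspension in 5% gastric hog mucin containing log 10⁶-10⁸ cfu. Dosed daily on days 1-3, starting 18 h post-inoculation. Lung bacterial burden measured by serial-dilution plating of lung homogenates on day 4. ED50, the dose giving a 2 log reduction versus vehicle-treated infected controls, was calculated from group means by linear regression.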

Streptococcus pneumoniae [3] = assay: (§4) In vivo antibacterial activity against Streptococcus pneumoniae strain 6396; method in brief: as §3
Staphylococcus aureus [4] = assay: as §1; remark: listed apart in the source
Method in brief: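 Mice were inoculated intravenously with a 100-fold LD50 of the organism, then dosed by oral gavage at 1 and 5 h post-inoculation across a dose range. Survival was monitored for 7 days. ED50 is the dose giving 50% survival of treated mice over the trial.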

Streptococcus pneumoniae [5] = assay: as §2; remark: listed apart in the source
Streptococcus pneumoniae [6] = assay: (§5) In vivo antibacterial activity against Streptococcus pneumoniae strain 6303
Streptococcus pneumoniae [7] = assay: as §4; remark: listed apart in the source
Streptococcus pyogenes [8] = assay: In vivo antibacterial activity against Streptococcus pyogenes strain C203
Staphylococcus aureus [9] = assay: In vitro antibacterial activity against Staphylococcus aureus strain A 5278.
Method in brief: (§6)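 MICs in µg/mL determined by agar dilution per NCCLS recommendations. Panel includes erythromycin-susceptible strains (S. aureus ATCC 6538P, S. pyogenes EES 61, S. pneumoniae ATCC 6303); ermA MLS_B-resistant S. aureus (A 5177 inducible, A 5278 constitutive); ermB strains (S. pyogenes 930, S. pneumoniae 5737); efflux strains (S. pyogenes PIU 2548 mefA, S. pneumoniae 5649 mefE); and β-lactamase-positive ampicillin-resistant H. influenzae DILL.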

Streptococcus pneumoniae [10] = assay: In vitro antibacterial activity against Streptococcus pneumoniae strain 5737.; method in brief: as §6
Streptococcus pneumoniae [11] = assay: In vitro antibacterial activity against Streptococcus pneumoniae strain ATCC 6303.; method in brief: as §6
Streptococcus pneumoniae [12] = assay: as §5; method in brief: as §3; remark: listed apart in the source
Streptococcus pyogenes [13] = assay: In vitro antibacterial activity against Streptococcus pyogenes strain 930.; method in brief: as §6
Streptococcus pyogenes [14] = assay: In vitro antibacterial activity against Streptococcus pyogenes strain PIU 2548.; method in brief: as §6
Streptococcus pyogenes [15] = assay: In vitro antibacterial activity against Streptococcus pyogenes strain EES 61.; method in brief: as §6
Staphylococcus aureus [16] = assay: In vitro antibacterial activity against Staphylococcus aureus strain A 5177.; method in brief: as §6
Staphylococcus aureus [17] = assay: In vitro antibacterial activity against Staphylococcus aureus strain ATCC 6538P.; method in brief: as §6
Streptococcus pneumoniae [18] = assay: In vitro antibacterial activity against Streptococcus pneumoniae strain 5649.; method in brief: as §6
Haemophilus influenzae = assay: In vitro antibacterial activity against Haemophilus influenzae strain DILL.; method in brief: as §6
Staphylococcus aureus [19] = assay: In vitro antibacterial activity against Staphylococcus aureus strain ATCC 6538P; method in brief: as §6

Structure (SMILES)	MIC (Staphylococcus aureus [9])	MIC (Streptococcus pneumoniae [10])	MIC (Streptococcus pneumoniae [11])	MIC (Streptococcus pyogenes [13])	MIC (Streptococcus pyogenes [14])	MIC (Streptococcus pyogenes [15])	MIC (Staphylococcus aureus [16])	MIC (Staphylococcus aureus [17])	MIC (Streptococcus pneumoniae [18])	MIC (Haemophilus influenzae)	also measured
CC[C@H]1OC(=O)[C@H](C)[C@@H](O[C@H]2C[C@@](C)(OC)[C@@H](O)[C@H](C)O2)[C@H](C)[C@@H](O[C@@H]2O[C@H](C)C[C@H](N(C)C)[C@H]2O)[C@](C)(O)C[C@@H](C)CN(C)[C@H](C)[C@@H](O)[C@]1(C)O [AZITHROMYCIN]											MIC (Staphylococcus aureus [1]): 0.78 µg/mL (≈ 1.04 µM); ED50 (Streptococcus pneumoniae [2]): 78.7 mg/kg; ED50 (Streptococcus pneumoniae [3]): > 100 mg/kg; ED50 (Staphylococcus aureus [4]): 24.8 mg/kg; MIC (Streptococcus pneumoniae [5]): 16 µg/mL (≈ 21.4 µM); MIC (Streptococcus pneumoniae [6]): 0.12 µg/mL (≈ 0.16 µM); MIC (Streptococcus pneumoniae [7]): > 128 µg/mL; ED50 (Streptococcus pyogenes [8]): 6.1 mg/kg; MIC (Streptococcus pyogenes [8]): 0.06 µg/mL (≈ 0.0801 µM); MIC (Streptococcus pyogenes [8]; Streptococcus pyogenes, read-out: MIC): 0.06 µg/mL (≈ 0.0801 µM)
CC[C@H]1OC(=O)[C@H](C)C(=O)[C@H](C)[C@@H](O[C@@H]2O[C@H](C)C[C@H](N(C)C)[C@H]2O)[C@](C)(OC)C[C@@H](C)C(=O)[C@H](C)[C@H]2N(CCCCn3cnc(-c4cccnc4)c3)C(=O)O[C@]12C [TELITHROMYCIN]	> 100 µg/mL	8 µg/mL (≈ 9.85 µM)	0.004 µg/mL (≈ 0.00493 µM)	8 µg/mL (≈ 9.85 µM)	2 µg/mL (≈ 2.46 µM)	0.004 µg/mL (≈ 0.00493 µM)					MIC (Staphylococcus aureus [1]): 0.1 µg/mL (≈ 0.123 µM); ED50 (Streptococcus pneumoniae [2]): 25.8 mg/kg; ED50 (Streptococcus pneumoniae [12]): 34.1 mg/kg; ED50 (Streptococcus pneumoniae [3]): 26.7 mg/kg; ED50 (Staphylococcus aureus [4]): 12.5 mg/kg; MIC (Streptococcus pneumoniae [5]): 0.5 µg/mL (≈ 0.616 µM); MIC (Streptococcus pneumoniae [6]): 0.004 µg/mL (≈ 0.00493 µM); MIC (Streptococcus pneumoniae [7]): 0.125 µg/mL (≈ 0.154 µM)
CC[C@H]1OC(=O)[C@H](C)C(=O)[C@H](C)[C@@H](O[C@@H]2O[C@H](C)C[C@H](N(C)C)[C@H]2O)[C@](C)(OC/C=C/c2ccccc2)C[C@@H](C)C(=O)[C@H](C)[C@H]2NC(=O)O[C@@]21C	> 100 µg/mL	64 µg/mL (≈ 89.5 µM)	0.03 µg/mL (≈ 0.042 µM)	64 µg/mL (≈ 89.5 µM)	0.25 µg/mL (≈ 0.35 µM)	0.03 µg/mL (≈ 0.042 µM)	0.1 µg/mL (≈ 0.14 µM)	0.1 µg/mL (≈ 0.14 µM)	0.25 µg/mL (≈ 0.35 µM)	4 µg/mL (≈ 5.6 µM)	
CC[C@H]1OC(=O)[C@H](C)C(=O)[C@H](C)[C@@H](O[C@@H]2O[C@H](C)C[C@H](N(C)C)[C@H]2O)[C@@](C)(OC/C=C/c2cnc3ccccc3c2)C[C@@H](C)C(=O)[C@H](C)[C@@H](O)[C@]1(C)O	> 100 µg/mL	16 µg/mL (≈ 21.6 µM)	0.03 µg/mL (≈ 0.0405 µM)	100 µg/mL (≈ 135 µM)	0.1 µg/mL (≈ 0.135 µM)	0.2 µg/mL (≈ 0.27 µM)	0.2 µg/mL (≈ 0.27 µM)	0.2 µg/mL (≈ 0.27 µM)	0.25 µg/mL (≈ 0.337 µM)	16 µg/mL (≈ 21.6 µM)	
CC[C@H]1OC(=O)[C@H](C)C(=O)[C@H](C)[C@@H](O[C@@H]2O[C@H](C)C[C@H](N(C)C)[C@H]2O)[C@](C)(OCC=Cc2cnc3ccccc3c2)C[C@@H](C)C(=O)[C@H](C)[C@H]2NC(=O)O[C@@]21C [CETHROMYCIN]	> 100 µg/mL	0.25 µg/mL (≈ 0.326 µM)	0.004 µg/mL (≈ 0.00522 µM)	1 µg/mL (≈ 1.31 µM)	0.125 µg/mL (≈ 0.163 µM)	0.004 µg/mL (≈ 0.00522 µM)	0.05 µg/mL (≈ 0.0653 µM)	0.05 µg/mL (≈ 0.0653 µM)	0.25 µg/mL (≈ 0.326 µM)	2 µg/mL (≈ 2.61 µM)	
CC[C@H]1OC(=O)[C@H](C)[C@@H](O[C@H]2C[C@@](C)(OC)[C@@H](O)[C@H](C)O2)[C@H](C)[C@@H](O[C@@H]2O[C@H](C)C[C@H](N(C)C)[C@H]2O)[C@](C)(O)C[C@@H](C)C(=O)[C@H](C)[C@@H](O)[C@]1(C)O [ERYTHROMYCIN]	> 100 µg/mL	> 128 µg/mL	0.06 µg/mL (≈ 0.0818 µM)	> 128 µg/mL	32 µg/mL (≈ 43.6 µM)	0.06 µg/mL (≈ 0.0818 µM)	6.2 µg/mL (≈ 8.45 µM)		16 µg/mL (≈ 21.8 µM)	8 µg/mL (≈ 10.9 µM)	
C=CCO[C@@]1(C)C[C@@H](C)C(=O)[C@H](C)[C@@H](O)[C@](C)(O)[C@@H](CC)OC(=O)[C@H](C)C(=O)[C@H](C)[C@H]1O[C@@H]1O[C@H](C)C[C@H](N(C)C)[C@H]1O	> 100 µg/mL	> 128 µg/mL	4 µg/mL (≈ 6.52 µM)	> 128 µg/mL	32 µg/mL (≈ 52.1 µM)		50 µg/mL (≈ 81.5 µM)		8 µg/mL (≈ 13 µM)	> 128 µg/mL	MIC (Staphylococcus aureus [19]): 12.5 µg/mL (≈ 20.4 µM)
CC[C@H]1OC(=O)[C@H](C)C(=O)[C@H](C)[C@@H](O[C@@H]2O[C@H](C)C[C@H](N(C)C)[C@H]2O)[C@](C)(OC/C=C/c2ccccc2)C[C@@H](C)C(=O)[C@H](C)[C@@H](O)[C@]1(C)O	> 100 µg/mL	64 µg/mL (≈ 92.8 µM)	0.25 µg/mL (≈ 0.362 µM)	64 µg/mL (≈ 92.8 µM)	2 µg/mL (≈ 2.9 µM)	0.25 µg/mL (≈ 0.362 µM)	1.56 µg/mL (≈ 2.26 µM)	1.56 µg/mL (≈ 2.26 µM)	2 µg/mL (≈ 2.9 µM)	128 µg/mL (≈ 186 µM)	
C=CCO[C@@]1(C)C[C@@H](C)C(=O)[C@H](C)[C@H]2NC(=O)O[C@]2(C)[C@@H](CC)OC(=O)[C@H](C)C(=O)[C@H](C)[C@H]1O[C@@H]1O[C@H](C)C[C@H](N(C)C)[C@H]1O	> 100 µg/mL	> 64 µg/mL	0.5 µg/mL (≈ 0.783 µM)	> 64 µg/mL	2 µg/mL (≈ 3.13 µM)	0.25 µg/mL (≈ 0.391 µM)	1.56 µg/mL (≈ 2.44 µM)	0.78 µg/mL (≈ 1.22 µM)	0.25 µg/mL (≈ 0.391 µM)	64 µg/mL (≈ 100 µM)	
